From ChEMBL document CHEMBL1156752, “Phosphinic tripeptides as dual angiotensin-converting enzyme C-domain and endothelin-converting enzyme-1 inhibitors” (J Med Chem, 2010)

Tests used:
[1] = molecular target: T1, Angiotensin-converting enzyme (Homo sapiens, UniProt P12821); assay: Inhibition of human somatic ACE C-terminal domain
[2] = molecular target: T2, Endothelin-converting enzyme 1 (Homo sapiens, UniProt P42892); assay: Inhibition of human somatic ECE1
T2 sequence (P42892 whole entry): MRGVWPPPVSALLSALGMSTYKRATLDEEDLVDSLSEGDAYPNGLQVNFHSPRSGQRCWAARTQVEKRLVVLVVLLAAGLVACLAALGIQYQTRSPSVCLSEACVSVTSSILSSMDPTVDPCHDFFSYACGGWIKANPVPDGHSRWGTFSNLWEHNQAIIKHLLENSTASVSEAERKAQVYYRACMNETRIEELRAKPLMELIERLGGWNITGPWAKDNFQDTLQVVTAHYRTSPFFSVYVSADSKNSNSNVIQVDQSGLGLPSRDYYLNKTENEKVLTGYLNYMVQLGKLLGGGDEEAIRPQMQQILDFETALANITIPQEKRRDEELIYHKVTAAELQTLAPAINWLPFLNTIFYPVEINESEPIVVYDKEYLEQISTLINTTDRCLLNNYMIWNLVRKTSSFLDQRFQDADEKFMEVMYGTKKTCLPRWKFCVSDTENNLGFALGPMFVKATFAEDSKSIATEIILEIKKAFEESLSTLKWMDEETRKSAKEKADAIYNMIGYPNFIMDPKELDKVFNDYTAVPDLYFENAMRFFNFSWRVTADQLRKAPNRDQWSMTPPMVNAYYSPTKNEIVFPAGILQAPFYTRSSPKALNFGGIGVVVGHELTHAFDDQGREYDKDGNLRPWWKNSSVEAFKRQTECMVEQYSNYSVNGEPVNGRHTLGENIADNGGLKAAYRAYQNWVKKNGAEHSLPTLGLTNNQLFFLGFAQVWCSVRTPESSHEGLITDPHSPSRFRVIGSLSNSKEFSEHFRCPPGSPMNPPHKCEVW

Neprilysin = Neprilysin (Homo sapiens, UniProt P08473); assay: Inhibition of human somatic NEP
Procedure, shortened: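 Human NEP (0.5 nM) preincubated 45 min with inhibitor, then Mca-Arg-Pro-Pro-Gly-Phe-Ser-Pro-Dpa-OH (5 μM, Km 2 μM) added. Run at 25 °C, pH 6.8 Hepes/NaCl/ZnCl2/Brij-35 buffer. Fluorescence increase read at ex 320/em 405 nm under initial rates. […] Ki obtained.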

Collagenase 3 = Collagenase 3 (Homo sapiens, UniProt P45452); assay: Inhibition of human MMP13
[3] = molecular target: T1, Angiotensin-converting enzyme; assay: Inhibition of human somatic ACE N-terminal domain
Procedure, shortened: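 Human somatic ACE (0.5 nM) preincubated 45 min with inhibitor, then Mca-Ala-Ser-Asp-Lys-Dpa-OH substrate (8 μM) added. Continuous fluorescence read at ex 320/em 405 nm under initial-rate conditions. […] Ki calculated per domain.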

[4] = molecular target: T1, Angiotensin-converting enzyme; assay: Inhibition of human somatic ACE in presence of 1:50 diluted SHR rat plasma
Procedure, shortened: (§1)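 ACE (1 nM final) and inhibitor at various concentrations incubated 45 min in this plasma. Reaction started with Mca-Ala-Ser-Asp-Lys-Dpa-OH (15 μM). Fluorescence monitored. Apparent Ki derived.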

[5] = molecular target: T1, Angiotensin-converting enzyme; assay: Inhibition of human somatic ACE in presence of 1:100 diluted SHR rat plasma complemented with 5 uM serum albumin; format: cell-free; procedure, shortened: as §1
Rattus norvegicus [6] = assay: Antihypertensive activity in spontaneously hypertensive rat assessed as mean arterial pressure at 10 mg/kg, iv; format: functional, Artery
Procedure, shortened: (§2)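 Male SHR rats (250 g, 12 weeks old) anesthetized with Nesdonal (50 mg/kg ip), tracheotomized, body temperature kept at 37 °C. MAP recorded by femoral artery transducer. Inhibitor or vehicle ([…]) given as iv bolus through venous catheter after 20 min stabilization. MAP followed for 60 min, n = 6/dose.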

Rattus norvegicus [7] = assay: Antihypertensive activity in spontaneously hypertensive rat assessed as mean arterial pressure at 3 mg/kg, iv; format: functional, Artery; procedure, shortened: as §2
[8] = molecular target: T1, Angiotensin-converting enzyme; assay: Inhibition of human somatic ACE in presence of 1:100 diluted SHR rat plasma; format: cell-free; procedure, shortened: as §1
[9] = molecular target: T1, Angiotensin-converting enzyme; assay: Inhibition of human somatic ACE in presence of buffer
Rattus norvegicus [10] = assay: Antihypertensive activity in spontaneously hypertensive rat assessed as mean arterial pressure at 30 mg/kg, iv; format: functional, Artery; procedure, shortened: as §2

Ki [1] [nM] | Ki [2] [nM] | Ki (Neprilysin) [nM] | Ki (Collagenase 3) [nM] | Compound | also measured
12 | > 10000 | 52 | – | O=C(N[C@@H](Cc1ccccc1)P(=O)(O)CC(Cc1ccc(-c2ccccc2)cc1)C(=O)N[C@@H](Cc1c[nH]c2ccccc12)C(=O)O)OCc1ccccc1 (some centres undefined) | –
1.4 | 26 | 130 | 19 | O=C(N[C@@H](Cc1ccccc1)P(=O)(O)C[C@@H](Cc1cc(-c2ccccc2)no1)C(=O)N[C@@H](Cc1c[nH]c2ccccc12)C(=O)O)OCc1ccccc1 | –
16 | 14 | 260 | – | O=C(N[C@@H](Cc1ccccc1)P(=O)(O)CC(Cc1cc(-c2ccccc2)no1)C(=O)N[C@@H](Cc1c[nH]c2ccccc12)C(=O)O)OCc1ccccc1 (some centres undefined) | –
– | 1.2 | 1.4 | – | O=C(N[C@@H](Cc1ccccc1)P(=O)(O)CC(Cc1ccccc1)C(=O)N[C@@H](Cc1c[nH]c2ccccc12)C(=O)O)OCc1ccccc1 (some centres undefined) | –
25 | > 10000 | > 10000 | – | O=C(N[C@@H](Cc1ccccc1)P(=O)(O)CC(CC1CC(c2ccc(-c3ccccc3)cc2)=NO1)C(=O)N[C@@H](Cc1c[nH]c2ccccc12)C(=O)O)OCc1ccccc1 (some centres undefined) | –
20 | > 5000 | > 5000 | – | O=C(N[C@@H](Cc1ccccc1)P(=O)(O)CC(CC1CC(c2ccc(C(F)(F)F)cc2)=NO1)C(=O)N[C@@H](Cc1c[nH]c2ccccc12)C(=O)O)OCc1ccccc1 (some centres undefined) | –
5 | 2100 | 85 | – | C[C@H](NC(=O)C(CC1CC(c2ccccc2)=NO1)CP(=O)(O)[C@H](Cc1ccccc1)NC(=O)OCc1ccccc1)C(=O)O (some centres undefined) | –
13 | 910 | 2500 | – | O=C(N[C@@H](Cc1ccccc1)P(=O)(O)CC(CC1CC(c2ccccc2)=NO1)C(=O)N[C@@H](Cc1c[nH]c2ccccc12)C(=O)O)OCc1ccccc1 (some centres undefined) | –
36 | 8 | 1850 | 1200 | O=C(N[C@@H](Cc1ccccc1)P(=O)(O)C[C@H](Cc1cc(-c2ccccc2)no1)C(=O)N[C@@H](Cc1c[nH]c2ccccc12)C(=O)O)OCc1ccccc1 | Ki [4]: 1520 nM; Ki [5]: 1510 nM; Activity (Rattus norvegicus [6]): 148 mmHg; Ki [9]: 36 nM; Activity (Rattus norvegicus [10]): 96 mmHg; Ki [8]: 500 nM

Further lines, the compound ahead of its results:

Compound | Ki [1] [nM] | Ki [2] [nM] | Ki (Neprilysin) [nM] | Ki (Collagenase 3) [nM] | also measured
O=C(N[C@@H](Cc1ccccc1)P(=O)(O)C1CCC[C@H]1C(=O)N[C@@H](Cc1c[nH]c2ccccc12)C(=O)O)OCc1ccccc1 (single isomer, unassigned) | 3 | > 50000 | > 50000 | – | Ki [3]: 2500 nM
O=C(O)[C@H](Cc1ccc2c(c1)oc1ccccc12)NCP(=O)(O)O | – | – | – | – | IC50 (Neprilysin): 2300 nM
O=C(N[C@@H](Cc1ccccc1)P(=O)(O)C[C@@H](Cc1cc(-c2ccccc2)no1)C(=O)N[C@@H](Cc1ccc(O)cc1)C(=O)O)OCc1ccccc1 | – | – | – | 24 | –
O=C(N[C@@H](Cc1ccccc1)P(=O)(O)C[C@H](Cc1cc(-c2ccccc2)no1)C(=O)N[C@@H](Cc1ccc(O)cc1)C(=O)O)OCc1ccccc1 | – | 14 | 6700 | […] | Ki [4]: […]; Ki [5]: […]; Activity (Rattus norvegicus [6]): 132 mmHg; Activity (Rattus norvegicus [7]): 147 mmHg; Ki [8]: […]
O=C(N[C@@H](Cc1ccccc1)P(=O)(O)C[C@@H](Cc1cc(-c2ccccc2)no1)C(=O)N[C@@H](Cc1ccccc1)C(=O)O)OCc1ccccc1 | 0.4 | 240 | 68 | 30 | –
O=C(N[C@@H](Cc1ccccc1)P(=O)(O)CC(Cc1cc(-c2ccccc2)no1)C(=O)N[C@@H](Cc1ccccc1)C(=O)O)OCc1ccccc1 (single isomer, unassigned) | 3.8 | 7.7 | > 10000 | > 10000 | Ki [4]: 340 nM; Ki [5]: 110 nM; Ki [9]: 3.8 nM; Ki [8]: 32 nM
O=C(N[C@H]1CCS[C@H]2CCC[C@@H](C(=O)O)N2C1=O)[C@@H](S)Cc1ccccc1 [OMAPATRILAT] | 6 | – | 9 | – | –
CS(=O)(=O)N[C@@H](CCCCN)C(=O)N[C@@H](Cc1ccccc1)P(=O)(O)CC1(C(=O)N[C@@H](Cc2c[nH]c3ccccc23)C(=O)O)CCCC1 | – | – | – | – | IC50 [1]: 2.5 nM; IC50 (Neprilysin): 90 nM
